Experimental data taken from ChEMBL document CHEMBL4373703 (J Med Chem, 2019).
≈ marks a conversion by molar mass, not a printed value. Calls of active or inactive are those of the source. The calls are words filed in the database; no cut-off is given here.

Legend:
[1] = Intrinsic clearance in human liver microsomes at 1 uM in presence of NADPH measured up to 30 mins by LC-MS/MS analysis; format: ADME, Microsome; conditions: read-out: CLH
[2] = Apparent permeability across apical to basolateral side in human Caco2 cells at 1 uM incubated for 2 hrs by LC-MS/MS analysis; format: ADME, cell-based; conditions: Caco-2
[3] = Kinetic solubility of the compound; format: physicochemical; conditions: read-out: Kinetic_solubility
[4] = target: T1, Tyrosine-protein kinase BTK (Homo sapiens, UniProt Q06187); experiment: Covalent inhibition of N-terminal GST-fused human BTK (2-659(end) amino acids) expressed in baculovirus expression system using FITC-AHA-EEPLYWSFPAKKK-NH2 as substrate incubated for 90 mins by microfluidic off-Chip Mobility Shift Assay
T1 sequence (Q06187 whole entry, the tested form may be a part): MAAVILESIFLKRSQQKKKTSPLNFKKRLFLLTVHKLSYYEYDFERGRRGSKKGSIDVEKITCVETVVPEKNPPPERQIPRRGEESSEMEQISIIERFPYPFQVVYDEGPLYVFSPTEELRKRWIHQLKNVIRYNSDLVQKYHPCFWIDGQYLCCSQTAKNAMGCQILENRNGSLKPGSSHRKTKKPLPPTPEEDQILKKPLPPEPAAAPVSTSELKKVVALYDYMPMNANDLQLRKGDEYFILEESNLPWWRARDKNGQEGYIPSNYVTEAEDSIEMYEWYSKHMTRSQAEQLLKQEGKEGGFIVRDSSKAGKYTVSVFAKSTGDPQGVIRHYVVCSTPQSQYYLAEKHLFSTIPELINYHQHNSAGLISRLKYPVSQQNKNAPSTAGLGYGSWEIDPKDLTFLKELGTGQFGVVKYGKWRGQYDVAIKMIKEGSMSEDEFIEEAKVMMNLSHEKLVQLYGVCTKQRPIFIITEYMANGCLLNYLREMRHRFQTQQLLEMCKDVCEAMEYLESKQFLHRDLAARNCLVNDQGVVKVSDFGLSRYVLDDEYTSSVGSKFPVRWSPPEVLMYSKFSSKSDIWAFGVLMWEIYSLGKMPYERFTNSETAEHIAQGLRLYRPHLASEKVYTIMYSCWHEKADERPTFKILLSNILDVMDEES

[5] = target: Voltage-gated inwardly rectifying potassium channel KCNH2 (Homo sapiens, UniProt Q12809); experiment: Inhibition of human ERG expressed in HEK293 cells at -80 mV holding potential by […]; format: cell-based
Voltage-gated inwardly rectifying potassium channel KCNH2, sequence (Q12809 whole entry): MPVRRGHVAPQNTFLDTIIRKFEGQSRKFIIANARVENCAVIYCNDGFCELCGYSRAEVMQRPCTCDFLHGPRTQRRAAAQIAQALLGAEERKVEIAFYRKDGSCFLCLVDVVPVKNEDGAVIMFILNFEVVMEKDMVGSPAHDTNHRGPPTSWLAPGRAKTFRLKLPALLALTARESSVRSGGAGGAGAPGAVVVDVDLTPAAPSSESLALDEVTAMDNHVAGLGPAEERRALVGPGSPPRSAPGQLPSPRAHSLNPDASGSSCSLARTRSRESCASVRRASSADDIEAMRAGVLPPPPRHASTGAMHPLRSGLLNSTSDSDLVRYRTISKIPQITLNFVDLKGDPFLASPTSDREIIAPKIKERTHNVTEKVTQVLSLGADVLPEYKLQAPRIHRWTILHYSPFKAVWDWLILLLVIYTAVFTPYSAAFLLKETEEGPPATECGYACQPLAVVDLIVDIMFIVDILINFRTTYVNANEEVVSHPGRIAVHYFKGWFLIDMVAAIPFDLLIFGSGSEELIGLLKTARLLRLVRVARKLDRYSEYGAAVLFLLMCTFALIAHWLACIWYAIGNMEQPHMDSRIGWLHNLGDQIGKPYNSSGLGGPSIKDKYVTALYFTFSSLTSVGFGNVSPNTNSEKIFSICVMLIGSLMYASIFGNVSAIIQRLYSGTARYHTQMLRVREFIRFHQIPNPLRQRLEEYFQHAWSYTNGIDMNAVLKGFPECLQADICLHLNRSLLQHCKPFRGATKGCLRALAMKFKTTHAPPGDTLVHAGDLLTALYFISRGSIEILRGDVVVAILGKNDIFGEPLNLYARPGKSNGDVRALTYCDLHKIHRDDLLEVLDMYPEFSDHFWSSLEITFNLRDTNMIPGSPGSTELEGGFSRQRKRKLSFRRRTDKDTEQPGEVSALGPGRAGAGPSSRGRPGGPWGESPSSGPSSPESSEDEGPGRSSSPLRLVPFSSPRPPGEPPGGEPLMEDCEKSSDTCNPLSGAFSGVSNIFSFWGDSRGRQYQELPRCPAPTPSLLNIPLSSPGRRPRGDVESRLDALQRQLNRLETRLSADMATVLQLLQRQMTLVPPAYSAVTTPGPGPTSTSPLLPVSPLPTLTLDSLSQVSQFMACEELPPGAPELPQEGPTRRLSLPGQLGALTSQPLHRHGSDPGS

[6] = target: Epidermal growth factor receptor (Homo sapiens, UniProt P00533); experiment: Inhibition of N-terminal GST-tagged human EGFR (696 to end aminoacids) expressed in baculovirus infected Sf21 cells
Epidermal growth factor receptor, sequence (P00533 whole entry): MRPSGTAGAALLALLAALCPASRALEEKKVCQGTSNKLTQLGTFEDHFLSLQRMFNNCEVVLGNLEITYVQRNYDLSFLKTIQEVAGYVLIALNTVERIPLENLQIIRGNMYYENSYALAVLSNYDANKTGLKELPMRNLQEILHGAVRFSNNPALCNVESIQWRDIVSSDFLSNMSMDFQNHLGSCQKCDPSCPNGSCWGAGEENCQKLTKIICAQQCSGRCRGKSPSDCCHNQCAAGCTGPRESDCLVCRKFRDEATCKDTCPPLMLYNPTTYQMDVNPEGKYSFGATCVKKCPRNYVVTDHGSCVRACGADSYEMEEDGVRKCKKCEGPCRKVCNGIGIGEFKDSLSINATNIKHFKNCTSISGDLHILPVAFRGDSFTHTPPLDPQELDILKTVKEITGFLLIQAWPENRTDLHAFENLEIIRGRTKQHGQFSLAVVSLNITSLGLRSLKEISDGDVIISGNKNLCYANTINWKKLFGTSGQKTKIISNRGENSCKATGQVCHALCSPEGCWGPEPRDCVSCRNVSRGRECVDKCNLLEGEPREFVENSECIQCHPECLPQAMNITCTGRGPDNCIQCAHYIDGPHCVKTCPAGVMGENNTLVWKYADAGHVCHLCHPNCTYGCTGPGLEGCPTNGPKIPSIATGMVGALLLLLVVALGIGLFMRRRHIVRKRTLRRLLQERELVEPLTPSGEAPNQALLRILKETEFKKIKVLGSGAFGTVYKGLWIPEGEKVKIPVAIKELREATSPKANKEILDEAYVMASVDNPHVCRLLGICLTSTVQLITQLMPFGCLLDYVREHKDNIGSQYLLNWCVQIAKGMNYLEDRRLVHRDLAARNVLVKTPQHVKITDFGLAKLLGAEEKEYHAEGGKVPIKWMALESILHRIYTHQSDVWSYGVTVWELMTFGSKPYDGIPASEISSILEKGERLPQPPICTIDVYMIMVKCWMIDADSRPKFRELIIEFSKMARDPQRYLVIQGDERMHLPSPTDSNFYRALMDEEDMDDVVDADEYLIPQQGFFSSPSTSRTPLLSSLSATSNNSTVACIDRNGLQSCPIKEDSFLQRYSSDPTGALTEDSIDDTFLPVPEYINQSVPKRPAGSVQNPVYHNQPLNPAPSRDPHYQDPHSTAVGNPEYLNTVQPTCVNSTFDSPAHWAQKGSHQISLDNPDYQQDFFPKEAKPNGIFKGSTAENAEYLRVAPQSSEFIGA

hERG (KCNH2) = hERG (KCNH2) (Homo sapiens, UniProt Q12809); experiment: Inhibition of human ERG expressed in HEK293 cells at 10 uM at -80 mV holding potential by […] relative to control; format: cell-based; conditions: HEK293 cells expressing human ERG
hERG (KCNH2), sequence (Q12809 whole entry): as the sequence (Q12809 whole entry) above

Homo sapiens = species on record: Homo sapiens; experiment: Selectivity ratio, ratio of IC50 for EGFR (unknown origin) to IC50 for full length human BTK ([…])
Rattus norvegicus [7] = experiment: Antiarthritic activity in Lewis rat model of collagen-induced arthritis assessed as reduction in ankle histopathological scores at 0.1 mg/kg, po administered via gavage once daily starting from day 6 to day 16 relative to control; design: scale not given: the % may be the effect or the level left
Rattus norvegicus [8] = experiment: Antiarthritic activity in Lewis rat model of collagen-induced arthritis assessed as reduction in ankle swelling at 0.1 mg/kg, po administered via gavage once daily starting from day 6 to day 16 and measured from day 11 to day 17 by caliper method
[9] = Efflux ratio in human Caco2 cells; format: ADME, cell-based; conditions: Caco-2
[10] = target: T1, Tyrosine-protein kinase BTK; experiment: Inhibition of BTK in human PBMC cells assessed as reduction in anti-IgM-stimulated CD69 expression on B cells preincubated for 60 mins followed by goat F(ab')2 anti-human IgM stimulation and measured after overnight incubation by flow cytometry; format: cell-based
[11] = Stability of the compound in plasma (unknown origin) assessed as compound remaining at 4 hrs; format: ADME, cell-free; conditions: read-out: Stability
Mus musculus [12] = experiment: Inhibition of B cell activation in C57BL/6 mouse at 1 mg/kg, po after 24 hr relative to control; format: functional; conditions: Mus musculus, C57BL/6, po, 24 h
Method in brief: (§1)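 Normal C57BL/6 mice received a single oral dose of 1 mg/kg and were tested in an in vivo B cell stimulation assay. Inhibition of B cell activation was read at 1 h and 24 h after dosing.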

Mus musculus [13] = experiment: Inhibition of B cell activation in C57BL/6 mouse at 1 mg/kg, po after 0.25 hr relative to control; format: functional; conditions: Mus musculus, C57BL/6, po, 0.25 h
[14] = Cmax in C57BL/6 mouse at 1 mg/kg, po; format: ADME, organism-based; design: dose 1 mg/kg, route oral; conditions: in vivo
Mus musculus [15] = experiment: Inhibition of B cell activation in C57BL/6 mouse at 1 mg/kg, po after 1 hr relative to control; format: functional; conditions: Mus musculus, C57BL/6, po, 1 h; method in brief: as §1
[16] = target: Tyrosine-protein kinase BTK (Homo sapiens, UniProt Q06187, C481S); experiment: Inhibition of BTK Cys481S mutant (unknown origin)
Tyrosine-protein kinase BTK (Homo sapiens, UniProt Q06187, C481S), sequence (Q06187 2-659 C481S limits assumed): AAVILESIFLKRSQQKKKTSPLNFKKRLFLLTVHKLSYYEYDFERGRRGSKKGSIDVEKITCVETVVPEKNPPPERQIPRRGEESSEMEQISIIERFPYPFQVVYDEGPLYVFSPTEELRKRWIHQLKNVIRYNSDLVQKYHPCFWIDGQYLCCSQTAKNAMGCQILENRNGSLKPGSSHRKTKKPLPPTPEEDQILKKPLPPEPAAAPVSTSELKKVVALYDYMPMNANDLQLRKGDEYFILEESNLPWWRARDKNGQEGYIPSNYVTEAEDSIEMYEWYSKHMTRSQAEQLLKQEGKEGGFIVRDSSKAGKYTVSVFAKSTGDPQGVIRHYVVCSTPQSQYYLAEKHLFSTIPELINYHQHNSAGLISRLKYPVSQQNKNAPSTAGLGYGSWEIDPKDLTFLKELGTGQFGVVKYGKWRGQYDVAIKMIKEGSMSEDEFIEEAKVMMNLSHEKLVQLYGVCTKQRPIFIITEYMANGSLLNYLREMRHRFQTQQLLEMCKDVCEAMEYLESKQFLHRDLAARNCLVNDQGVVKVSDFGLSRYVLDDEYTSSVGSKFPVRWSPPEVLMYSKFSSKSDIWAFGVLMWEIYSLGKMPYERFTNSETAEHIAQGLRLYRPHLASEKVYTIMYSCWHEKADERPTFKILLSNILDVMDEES

C=CC(=O)N[C@@H]1CC[C@H](Nc2ncnc(N)c2-c2ccc(Oc3ccccc3)cc2)C1 (relative stereo)
microsomal CLint at 1 µM [1]: 202 µL/min/mg | Papp A→B at 2 h, 1 µM [2]: 23.6 ×10⁻⁶ cm/s | solubility kinetic [3]: 158 µM (≈ 65.6 µg/mL)

C=CC(=O)N1CCC(CNc2ncnc(N)c2-c2ccc(C(=O)Nc3ccccc3)cc2)CC1
IC50 [4]: 1200 nM

C=CC(=O)N1CCC(CNc2ncnc(N)c2-c2ccc(Oc3ccc(C)cc3)cc2)CC1
IC50 [4]: 18 nM | microsomal CLint at 1 µM [1]: 145 µL/min/mg

C=CC(=O)N1CC2(CC(Nc3ncnc(N)c3-c3ccc(Oc4ccccc4)cc3)C2)C1
microsomal CLint at 1 µM [1]: 777 µL/min/mg | Papp A→B at 2 h, 1 µM [2]: 9.3 ×10⁻⁶ cm/s | Ki [5]: 780 nM | solubility kinetic [3]: 153 µM (≈ 65.4 µg/mL)

C=CC(=O)Nc1cccc(Oc2ccnc(N)c2-c2ccc(Oc3ccccc3)cc2)c1
IC50 [6]: 140 nM | inhibition at 10 µM (hERG (KCNH2)): 81% | IC50 [4]: 5 nM | Ratio IC50 (Homo sapiens): 25 to 30

CN(Cc1cnc2nc(N)nc(N)c2n1)c1ccc(C(=O)N[C@@H](CCC(=O)O)C(=O)O)cc1 [METHOTREXATE]
Activity (Rattus norvegicus [7]): 60% | Activity (Rattus norvegicus [8]): Active

C=CC(=O)Nc1cccc(Nc2ncnc(N)c2-c2ccc(Oc3ccccc3)cc2)c1
IC50 [6]: 4 nM | IC50 [4]: 4 nM | microsomal CLint at 1 µM [1]: 43 µL/min/mg | Papp A→B at 2 h, 1 µM [2]: 4.2 ×10⁻⁶ cm/s | Ki [5]: 530 nM | efflux ratio [9]: 1.6 | IC50 [10]: 19 nM | solubility kinetic [3]: 16 µM (≈ 6.78 µg/mL)

C=CC(=O)N1CCC(CNc2ncnc(N)c2-c2ccc(Oc3ccccc3)cc2C(F)(F)F)CC1
IC50 [4]: > 100000 nM

C=CC(=O)N1CCC(CNc2ncnc(N)c2-c2cc(F)c(Oc3ccccc3)cc2F)CC1
IC50 [4]: 160 nM | microsomal CLint at 1 µM [1]: 143 µL/min/mg

C=CC(=O)N1CCC(CNc2ncnc(N)c2-c2ccc(Oc3cccc(F)c3)cc2)CC1
microsomal CLint at 1 µM [1]: 199 µL/min/mg

C=CC(=O)Nc1cccc(Oc2ncnc(N)c2-c2ccc(Oc3ccccc3)cc2)c1
IC50 [6]: 78 nM | inhibition at 10 µM (hERG (KCNH2)): 3% | IC50 [4]: 2.9 to 3 nM | microsomal CLint at 1 µM [1]: 277 µL/min/mg | Papp A→B at 2 h, 1 µM [2]: 1.6 ×10⁻⁶ cm/s | Ratio IC50 (Homo sapiens): 25 to 30 | efflux ratio [9]: 4.3 | IC50 [10]: 9.9 nM | solubility kinetic [3]: < 2.4 µM

C=CC(=O)Nc1cccc(Oc2ccncc2-c2ccc(Oc3ccccc3)cc2)c1
IC50 [4]: 44 nM

C=CC(=O)Nc1cccc(Oc2ncncc2-c2ccc(Oc3ccccc3)cc2)c1
inhibition at 10 µM (hERG (KCNH2)): 46%

C=CS(=O)(=O)N1CCC(CNc2ncnc(N)c2-c2ccc(Oc3ccccc3)cc2)CC1
remaining at 4 h [11]: 16%

C=CC(=O)N1CCC(CNc2ncnc(N)c2-c2ccc(Oc3ccncc3)cc2)CC1
IC50 [4]: 730 nM | microsomal CLint at 1 µM [1]: 688 µL/min/mg

C=CC(=O)N1CCC(CNc2ncnc(N)c2-c2ccc(Oc3ccc(F)cc3)cc2)CC1
IC50 [4]: 150 nM | microsomal CLint at 1 µM [1]: 143 µL/min/mg

C#CC(=O)N1CCC(CNc2ncnc(N)c2-c2ccc(Oc3ccccc3)cc2)CC1
IC50 [4]: 0.2 nM | remaining at 4 h [11]: 34%

C=CC(=O)N[C@H]1CC[C@@H](Nc2ncnc(N)c2-c2ccc(Oc3ccccc3)cc2)CC1
microsomal CLint at 1 µM [1]: 41 µL/min/mg | Papp A→B at 2 h, 1 µM [2]: 10 ×10⁻⁶ cm/s | solubility kinetic [3]: 154 µM (≈ 66.1 µg/mL)

C=CC(=O)N1CCC(Nc2ncnc(N)c2-c2ccc(Oc3ccccc3)cc2)C1 (single isomer, unassigned)
inhibition at 10 µM (hERG (KCNH2)): 40% | microsomal CLint at 1 µM [1]: 77 µL/min/mg | Papp A→B at 2 h, 1 µM [2]: 25.2 ×10⁻⁶ cm/s | solubility kinetic [3]: 160 µM (≈ 64.2 µg/mL)

C=CC(=O)NC12CCC(Nc3ncnc(N)c3-c3ccc(Oc4ccccc4)cc3)(C1)C2
IC50 [4]: 9.9 nM | microsomal CLint at 1 µM [1]: 36 µL/min/mg | Papp A→B at 2 h, 1 µM [2]: 21.7 ×10⁻⁶ cm/s | Ki [5]: 1300 nM | efflux ratio [9]: 1.4 | IC50 [10]: 70 nM | solubility kinetic [3]: 110 µM (≈ 47 µg/mL)

Nc1ncnc(NCC2CCN(C(=O)C3=CCC3)CC2)c1-c1ccc(Oc2ccccc2)cc1
IC50 [4]: 290 nM | IC50 [10]: 290 nM

C=CC(=O)N1CCC(Nc2ncnc(N)c2-c2ccc(Oc3ccccc3)cc2)CC1
IC50 [4]: 1510 nM

Nc1ncnc(NCC2CCN(C(=O)CCl)CC2)c1-c1ccc(Oc2ccccc2)cc1
remaining at 4 h [11]: 49%

C=CC(=O)Nc1cccc(-c2c(N)ncnc2Nc2ccc(Oc3ccccc3)cc2)c1
IC50 [6]: 1 nM | IC50 [4]: 8 nM

C=CC(=O)N1CCCC(Nc2ncnc(N)c2-c2ccc(Oc3ccccc3)cc2)C1 (single isomer, unassigned)
IC50 [6]: 550 nM | inhibition at 10 µM (hERG (KCNH2)): 43% | microsomal CLint at 1 µM [1]: 598 µL/min/mg

C=CC(=O)N1CCC(O)(CNc2ncnc(N)c2-c2ccc(Oc3ccccc3)cc2)CC1
inhibition at 10 µM (hERG (KCNH2)): 45% | microsomal CLint at 1 µM [1]: 68 µL/min/mg | Papp A→B at 2 h, 1 µM [2]: 9 ×10⁻⁶ cm/s | inhibition in vivo at 1 mg/kg (Mus musculus [12]): 15% | inhibition in vivo at 1 mg/kg (Mus musculus [13]): 37% | Cmax [14]: 257 nM | inhibition in vivo at 1 mg/kg (Mus musculus [15]): 42% | solubility kinetic [3]: 169 µM (≈ 75.3 µg/mL)

C=CC(=O)NC1CCCN(c2ncnc(N)c2-c2ccc(Oc3ccccc3)cc2)C1 (stereo not drawn)
IC50 [4]: 1500 nM

C=CC(=O)N[C@@H]1CCC[C@H](Nc2ncnc(N)c2-c2ccc(Oc3ccccc3)cc2)C1 (relative stereo)
microsomal CLint at 1 µM [1]: 27 µL/min/mg | Papp A→B at 2 h, 1 µM [2]: 11.9 ×10⁻⁶ cm/s | Ki [5]: 1800 nM | solubility kinetic [3]: 134 µM (≈ 57.6 µg/mL)

CC(=O)N1CCC(CNc2ncnc(N)c2-c2ccc(Oc3ccccc3)cc2)CC1
IC50 [16]: 8600 to 8700 nM
